What was measured:
Format in all cases: functional
Staphylococcus aureus [1] = test: Antibacterial activity against methicillin-resistant Staphylococcus aureus H 5996/08 after 48 hrs by microdilution broth method; details: H 5996/08, 48 h
Escherichia coli [2] = test: Antibacterial activity against Escherichia coli CCM4517 after 24 hrs by microdilution broth method; details: CCM4517, 24 h
Summary of the method: (§1)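 Mueller-Hinton broth microdilution (modified M07-A07), pH 7.4 (±0.2). Compounds dissolved in DMSO, tested at final 500 to 0.49 µmol/L. Inoculum in sterile water matched to 0.5 McFarland. Incubated in the dark, humid atmosphere, 35 °C, read at 24 and 48 h visually and at 540 nm. MIC taken as ≥95% growth reduction (IC95) versus control.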

Mycobacterium kansasii [3] = test: Antimycobacterial activity against Mycobacterium kansasii 235/80 after 14 days; details: 235/80, 336 h
Summary of the method: (§2)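 Šula's semisynthetic medium micromethod at 37 °C, read after 7, 14 and 21 days. The 1.0 McFarland suspension was diluted 10^-4. MIC determined. 6509/96 is a clinical isolate.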

Klebsiella pneumoniae [4] = test: Antibacterial activity against Klebsiella pneumoniae D 11750/08 after 48 hrs by microdilution broth method; details: D 11750/08, 48 h; summary of the method: as §1
Aspergillus fumigatus [5] = test: Antifungal activity against Aspergillus fumigatus 231 after 48 hrs by microdilution broth method; details: Aspergillus fumigatus, 231, 48 h
Summary of the method: (§3)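 CLSI M27-A3 broth microdilution in RPMI 1640 with glutamine, buffered to pH 7.0 with MOPS; DMSO diluent. Yeast inoculum 5 × 10^3 ± 0.2 CFU/mL. Moulds grown on Sabouraud agar 3–10 days before spore harvest, final inoculum 0.5-5 × 10^4 CFU/mL, checked in a Bürker chamber. Incubated dark, humid, 35 °C, read at 24 and 48 h visually and at 540 nm. MIC taken as ≥80% (yeasts) or ≥50% (filamentous) growth reduction versus control.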

Candida albicans [6] = test: Antifungal activity against Candida albicans ATCC 44859 after 48 hrs by microdilution broth method; details: ATCC 44859, 48 h; summary of the method: as §3
Mycobacterium kansasii [7] = test: Antimycobacterial activity against Mycobacterium kansasii 6509/96 after 14 days; details: 6509/96, 336 h; summary of the method: as §2
Mycobacterium avium [8] = test: Antimycobacterial activity against Mycobacterium avium 330/80 after 21 days; details: 330/80, 504 h
Trichosporon asahii [9] = test: Antifungal activity against Trichosporon asahii 1188 after 24 hrs by microdilution broth method; details: Trichosporon asahii, 1188, 24 h; summary of the method: as §3
Trichosporon asahii [10] = test: Antifungal activity against Trichosporon asahii 1188 after 48 hrs by microdilution broth method; details: Trichosporon asahii, 1188, 48 h; summary of the method: as §3
Klebsiella pneumoniae [11] = test: Antibacterial activity against ESBL-positive Klebsiella pneumoniae J 14368/08 after 48 hrs by microdilution broth method; details: J 14368/08, 48 h; summary of the method: as §1
Pichia kudriavzevii [12] = test: Antifungal activity against Candida krusei E28 after 48 hrs by microdilution broth method; details: E28, 48 h; summary of the method: as §3
Mycobacterium kansasii [13] = test: Antimycobacterial activity against Mycobacterium kansasii 6509/96 after 21 days; details: 6509/96, 504 h; summary of the method: as §2
Candida tropicalis [14] = test: Antifungal activity against Candida tropicalis 156 after 24 hrs by microdilution broth method; details: Candida tropicalis, 156, 24 h; summary of the method: as §3
Lichtheimia corymbifera [15] = test: Antifungal activity against Absidia corymbifera 272 after 48 hrs by microdilution broth method; details: Lichtheimia corymbifera, 272, 48 h; summary of the method: as §3
Mycobacterium kansasii [16] = test: Antimycobacterial activity against Mycobacterium kansasii 235/80 after 21 days; details: 235/80, 504 h; summary of the method: as §2
[17] = test system: Staphylococcus epidermidis; test: Antibacterial activity against Staphylococcus epidermidis H 6966/08 after 24 hrs by microdilution broth method; details: H 6966/08, 24 h; summary of the method: as §1
Nakaseomyces glabratus [18] = test: Antifungal activity against Candida glabrata 20/I after 48 hrs by microdilution broth method; summary of the method: as §3
[19] = test system: Mycobacterium tuberculosis; test: Antimycobacterial activity against Mycobacterium tuberculosis H37Rv 331/88 after 21 days; details: H37Rv 331/88, 504 h
Mycobacterium kansasii [20] = test: Antimycobacterial activity against Mycobacterium kansasii 235/80 after 7 days; details: 235/80, 168 h; summary of the method: as §2
[21] = test system: Trichophyton mentagrophytes; test: Antifungal activity against Trichophyton mentagrophytes 445 after 48 hrs by microdilution broth method; details: Trichophyton mentagrophytes, 445, 48 h
[22] = test system: Staphylococcus epidermidis; test: Antibacterial activity against Staphylococcus epidermidis H 6966/08 after 48 hrs by microdilution broth method; details: H 6966/08, 48 h; summary of the method: as §1
Mycobacterium avium [23] = test: Antimycobacterial activity against Mycobacterium avium 330/80 after 14 days; details: 330/80, 336 h
Aspergillus fumigatus [24] = test: Antifungal activity against Aspergillus fumigatus 231 after 24 hrs by microdilution broth method; details: Aspergillus fumigatus, 231, 24 h; summary of the method: as §3
Klebsiella pneumoniae [25] = test: Antibacterial activity against Klebsiella pneumoniae D 11750/08 after 24 hrs by microdilution broth method; details: D 11750/08, 24 h; summary of the method: as §1
Lichtheimia corymbifera [26] = test: Antifungal activity against Absidia corymbifera 272 after 24 hrs by microdilution broth method; details: Lichtheimia corymbifera, 272, 24 h; summary of the method: as §3
Pseudomonas aeruginosa [27] = test: Antibacterial activity against Pseudomonas aeruginosa CCM 1961 after 48 hrs by microdilution broth method; details: CCM 1961, 48 h; summary of the method: as §1
Pseudomonas aeruginosa [28] = test: Antibacterial activity against Pseudomonas aeruginosa CCM 1961 after 24 hrs by microdilution broth method; details: CCM 1961, 24 h; summary of the method: as §1
Candida albicans [29] = test: Antifungal activity against Candida albicans ATCC 44859 after 24 hrs by microdilution broth method; details: ATCC 44859, 24 h; summary of the method: as §3
Staphylococcus aureus [30] = test: Antibacterial activity against methicillin-resistant Staphylococcus aureus H 5996/08 after 24 hrs by microdilution broth method; details: H 5996/08, 24 h
Staphylococcus aureus [31] = test: Antibacterial activity against Staphylococcus aureus CCM 4516/08 after 24 hrs by microdilution broth method; details: CCM 4516/08, 24 h
Staphylococcus aureus [32] = test: Antibacterial activity against Staphylococcus aureus CCM 4516/08 after 48 hrs by microdilution broth method; details: CCM 4516/08, 48 h
[33] = test system: Mycobacterium tuberculosis; test: Antimycobacterial activity against Mycobacterium tuberculosis H37Rv 331/88 after 14 days; details: H37Rv 331/88, 336 h
Escherichia coli [34] = test: Antibacterial activity against Escherichia coli CCM4517 after 48 hrs by microdilution broth method; details: CCM4517, 48 h; summary of the method: as §1
Enterococcus sp. [35] = test: Antibacterial activity against Enterococcus sp. J 14365/08 after 48 hrs by microdilution broth method; details: J 14365/08, 48 h; summary of the method: as §1
Candida tropicalis [36] = test: Antifungal activity against Candida tropicalis 156 after 48 hrs by microdilution broth method; details: Candida tropicalis, 156, 48 h; summary of the method: as §3
Enterococcus sp. [37] = test: Antibacterial activity against Enterococcus sp. J 14365/08 after 24 hrs by microdilution broth method; details: J 14365/08, 24 h; summary of the method: as §1
Pichia kudriavzevii [38] = test: Antifungal activity against Candida krusei E28 after 24 hrs by microdilution broth method; details: E28, 24 h; summary of the method: as §3
Nakaseomyces glabratus [39] = test: Antifungal activity against Candida glabrata 20/I after 24 hrs by microdilution broth method; summary of the method: as §3
Klebsiella pneumoniae [40] = test: Antibacterial activity against ESBL-positive Klebsiella pneumoniae J 14368/08 after 24 hrs by microdilution broth method; details: J 14368/08, 24 h; summary of the method: as §1
[41] = test system: Trichophyton mentagrophytes; test: Antifungal activity against Trichophyton mentagrophytes 445 after 24 hrs by microdilution broth method; details: Trichophyton mentagrophytes, 445, 24 h
Mycobacterium kansasii [42] = test: Antimycobacterial activity against Mycobacterium kansasii 6509/96 after 7 days; details: 6509/96, 168 h; summary of the method: as §2

Measured: MIC

O=C(Nc1cccc(I)c1)c1cc([N+](=O)[O-])ccc1O
500 µM: Trichosporon asahii [10] | Pichia kudriavzevii [12] | Candida tropicalis [14] | Nakaseomyces glabratus [18] | Lichtheimia corymbifera [26] | Candida albicans [29] | Candida tropicalis [36] | Pichia kudriavzevii [38] | Nakaseomyces glabratus [39]
32 µM: Mycobacterium kansasii [3] | Mycobacterium kansasii [42]
62.5 µM: Mycobacterium kansasii [7] | Mycobacterium kansasii [13] | Mycobacterium kansasii [16]
125 µM: Mycobacterium avium [8] | [21] | Mycobacterium avium [23] | [41]
16 µM: [19] | Mycobacterium kansasii [20] | [33]
250 µM: Aspergillus fumigatus [5] | Trichosporon asahii [9] | Aspergillus fumigatus [24] | Enterococcus sp. [37]
31.2 µM: Staphylococcus aureus [1] | [17] | [22] | Staphylococcus aureus [30] | Staphylococcus aureus [31] | Staphylococcus aureus [32]
> 500 µM: all other assays above

O=C(Nc1ccc([N+](=O)[O-])c(C(F)(F)F)c1)c1cc([N+](=O)[O-])ccc1O
32 µM: [19] | Mycobacterium kansasii [20] | [33]
62.5 µM: Mycobacterium kansasii [3] | Mycobacterium kansasii [7] | Staphylococcus aureus [31] | Staphylococcus aureus [32] | Mycobacterium kansasii [42]
31.2 µM: Staphylococcus aureus [1] | Staphylococcus aureus [30]
125 µM: Mycobacterium avium [8] | Mycobacterium kansasii [13] | Mycobacterium kansasii [16] | [17] | [22] | Mycobacterium avium [23]
> 500 µM: all other assays above

O=C(Nc1cccc(Br)c1)c1cc([N+](=O)[O-])ccc1O
62.5 µM: Staphylococcus aureus [1] | Mycobacterium kansasii [3] | Mycobacterium kansasii [7] | Mycobacterium kansasii [13] | Mycobacterium kansasii [16] | Staphylococcus aureus [32]
500 µM: Aspergillus fumigatus [5] | Trichosporon asahii [9] | Trichosporon asahii [10] | Lichtheimia corymbifera [15] | Aspergillus fumigatus [24] | Lichtheimia corymbifera [26] | Enterococcus sp. [37] | Pichia kudriavzevii [38]
250 µM: Mycobacterium avium [8] | [21] | [22] | [41]
32 µM: Mycobacterium kansasii [20] | Mycobacterium kansasii [42]
31.2 µM: [17] | Staphylococcus aureus [30] | Staphylococcus aureus [31]
16 µM: [19] | [33]
125 µM: Mycobacterium avium [23]
> 500 µM: all other assays above

O=C(Nc1cccc(F)c1)c1cc([N+](=O)[O-])ccc1O
16 µM: Mycobacterium kansasii [20] | [33]
32 µM: [19] | Mycobacterium kansasii [42]
62.5 µM: Mycobacterium kansasii [3] | Mycobacterium kansasii [7] | Mycobacterium kansasii [13] | Mycobacterium kansasii [16]
250 µM: [22]
125 µM: Staphylococcus aureus [1] | Mycobacterium avium [8] | [17] | Mycobacterium avium [23] | Staphylococcus aureus [30] | Staphylococcus aureus [31] | Staphylococcus aureus [32]
500 µM: [21] | [41]
> 500 µM: all other assays above

O=C(Nc1ccc([N+](=O)[O-])cc1)c1ccc([N+](=O)[O-])cc1O
32 µM: Mycobacterium kansasii [7] | Mycobacterium kansasii [13] | Mycobacterium kansasii [16] | Mycobacterium kansasii [42]
500 µM: Escherichia coli [2] | Klebsiella pneumoniae [25] | Pseudomonas aeruginosa [28] | Enterococcus sp. [37] | Klebsiella pneumoniae [40]
8 µM: Mycobacterium kansasii [20] | [33]
62.5 µM: Mycobacterium avium [8] | [17] | [22] | Mycobacterium avium [23] | Staphylococcus aureus [31] | Staphylococcus aureus [32]
16 µM: Mycobacterium kansasii [3] | [19]
31.2 µM: Staphylococcus aureus [1] | Staphylococcus aureus [30]
> 500 µM: all other assays above
